Values after ≈ are worked out from the molar mass of the structure shown.
Assays:
[1] = test system: Staphylococcus aureus; assay: Antimicrobial activity against Staphylococcus aureus ATCC 25922 in presence of 50% human plasma […]; format: functional; settings: ATCC 25923, Plasma, in the assay text read “ATCC 25923” for “ATCC 25922”
Procedure, shortened: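 S. aureus ATCC 25923 tested in Mueller–Hinton broth supplemented with 50% human plasma. Test compounds dissolved in 20% water in DMSO. Inoculum 10⁷ CFU/ml, incubated 35 °C for 18 h. MIC was the lowest concentration completely inhibiting growth.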

[2] = test system: Staphylococcus aureus; assay: Antimicrobial activity against methicillin-susceptible Staphylococcus aureus by agar dilution method; format: functional
Procedure, shortened: (§1)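 Agar dilution per CLSI on Mueller-Hinton agar, test agents at 0.12 to 8 µg/ml; test compounds dissolved in 20% water in DMSO, linezolid in 40% water in ethanol, vancomycin in water. Clinical isolates inoculated at final 10^7 CFU/ml, incubated 35 °C for 18 h. MIC = lowest concentration completely inhibiting growth; reported as range across isolates.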

[3] = test system: Staphylococcus aureus; assay: Antimicrobial activity against methicillin-resistant Staphylococcus aureus by agar dilution method; format: functional; procedure, shortened: as §1
[4] = test system: Staphylococcus; assay: Antimicrobial activity against methicillin-susceptible coagulase-negative staphylococcus by agar dilution method; format: functional; procedure, shortened: as §1
[5] = test system: Streptococcus pneumoniae; assay: Antimicrobial activity against Streptococcus pneumoniae by agar dilution method; format: functional
Procedure, shortened: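 Agar dilution per CLSI on Mueller–Hinton agar holding drug dilutions from 0.12 to 8 µg/ml. Staphylococci and enterococci tested on plain MH agar, S. pneumoniae on MH agar with 5% sheep blood. Test compounds dissolved in 20% water in DMSO. Inoculum 10⁷ CFU/ml, incubated 35 °C for 18 h. MIC was the lowest concentration giving complete growth inhibition.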

[6] = test system: Enterococcus; assay: Antimicrobial activity against vancomycin-sensitive Enterococcus by agar dilution method; format: functional; procedure, shortened: as §1
[7] = test system: Enterococcus; assay: Antimicrobial activity against vancomycin-resistant Enterococcus by agar dilution method; format: functional; procedure, shortened: as §1
[8] = test system: Haemophilus influenzae; assay: Antimicrobial activity against Haemophilus influenzae; format: functional
[9] = test system: Moraxella catarrhalis; assay: Antimicrobial activity against Moraxella catarrhalis; format: functional
[10] = test system: Escherichia coli; assay: Antimicrobial activity against Escherichia coli ATCC 25922; format: functional
[11] = test system: Staphylococcus; assay: Antimicrobial activity against methicillin-resistant coagulase-negative Staphylococcus by agar dilution method; format: functional; procedure, shortened: as §1
[12] = test system: Staphylococcus aureus; assay: Antimicrobial activity against Staphylococcus aureus ATCC 25923 by agar dilution method

With `O=C(c1cccs1)N1CCN(c2ccc(N3C[C@H](Cn4ccnn4)OC3=O)cc2F)CC1` the MIC [1] was 4 µg/mL, the MIC [2] was 0.5 µg/mL (≈ 1.1 µM) and the MIC [3] was 0.5 µg/mL (≈ 1.1 µM). The MIC [4] was 0.25 µg/mL (≈ 0.548 µM), the MIC [5] was 0.25 µg/mL (≈ 0.548 µM) and the MIC [6] was 0.5 µg/mL (≈ 1.1 µM). The MIC [7] was 0.5 µg/mL (≈ 1.1 µM), the MIC [8] was ≥ 8 µg/mL and the MIC [9] was ≥ 8 µg/mL. The MIC [10] was ≥ 8 µg/mL, the MIC [11] was 0.25 µg/mL (≈ 0.548 µM) and the MIC [12] was 0.5 µg/mL (≈ 1.1 µM).
`O=C(c1ccccc1[N+](=O)[O-])N1CCN(c2ccc(N3C[C@H](Cn4ccnn4)OC3=O)cc2F)CC1` was tested, and the MIC [1] was 2 µg/mL, the MIC [2] was 1 µg/mL (≈ 2.02 µM) and the MIC [3] was 0.5 µg/mL (≈ 1.01 µM). It also gave an MIC [4] of 1 µg/mL (≈ 2.02 µM), an MIC [5] of 0.5 µg/mL (≈ 1.01 µM) and an MIC [6] of 2 µg/mL (≈ 4.04 µM). For the same compound, the MIC [7] was 1 µg/mL (≈ 2.02 µM), the MIC [8] was ≥ 8 µg/mL and the MIC [9] was ≥ 8 µg/mL. For the same compound, the MIC [10] was ≥ 8 µg/mL, the MIC [11] was 1 µg/mL (≈ 2.02 µM) and the MIC [12] was 2 µg/mL (≈ 4.04 µM).
Compound `O=C(c1cccnc1)N1CCN(c2ccc(N3C[C@H](Cn4ccnn4)OC3=O)cc2F)CC1` has an MIC [1] of 4 µg/mL, an MIC [2] of 0.5 µg/mL (≈ 1.11 µM) and an MIC [3] of 0.5 µg/mL (≈ 1.11 µM). For the same compound, the MIC [4] was 0.5 µg/mL (≈ 1.11 µM), the MIC [5] was 0.5 µg/mL (≈ 1.11 µM) and the MIC [6] was 1 µg/mL (≈ 2.22 µM). For the same compound, the MIC [7] was 0.5 µg/mL (≈ 1.11 µM), the MIC [8] was ≥ 8 µg/mL and the MIC [9] was ≥ 8 µg/mL. For the same compound, the MIC [10] was ≥ 8 µg/mL, the MIC [11] was 0.5 µg/mL (≈ 1.11 µM) and the MIC [12] was 1 µg/mL (≈ 2.22 µM).
With `O=C(c1ccc([N+](=O)[O-])cc1)N1CCN(c2ccc(N3C[C@H](Cn4ccnn4)OC3=O)cc2F)CC1` the MIC [1] was 4 µg/mL, the MIC [2] was 2 µg/mL (≈ 4.04 µM) and the MIC [3] was 1 µg/mL (≈ 2.02 µM). For the same compound, the MIC [4] was 1 µg/mL (≈ 2.02 µM), the MIC [5] was 1 µg/mL (≈ 2.02 µM) and the MIC [6] was 2 µg/mL (≈ 4.04 µM). For the same compound, the MIC [7] was 2 µg/mL (≈ 4.04 µM), the MIC [8] was ≥ 8 µg/mL and the MIC [9] was ≥ 8 µg/mL. For the same compound, the MIC [10] was ≥ 8 µg/mL, the MIC [11] was 1 µg/mL (≈ 2.02 µM) and the MIC [12] was 2 µg/mL (≈ 4.04 µM).
For `O=C(/C=C/c1ccccc1Cl)N1CCN(c2ccc(N3C[C@H](Cn4ccnn4)OC3=O)cc2F)CC1`, the MIC [1] was > 8 µg/mL, the MIC [2] was 0.25 µg/mL (≈ 0.489 µM) and the MIC [3] was 0.25 µg/mL (≈ 0.489 µM). The MIC [4] was 0.25 µg/mL (≈ 0.489 µM), the MIC [5] was 4 µg/mL (≈ 7.83 µM) and the MIC [6] was 0.5 µg/mL (≈ 0.979 µM). The MIC [7] was 0.25 µg/mL (≈ 0.489 µM), the MIC [8] was ≥ 8 µg/mL and the MIC [9] was ≥ 8 µg/mL. For the same compound, the MIC [10] was ≥ 8 µg/mL, the MIC [11] was 0.25 µg/mL (≈ 0.489 µM) and the MIC [12] was 0.5 µg/mL (≈ 0.979 µM).
With `O=C1O[C@@H](Cn2ccnn2)CN1c1ccc(N2CCN(S(=O)(=O)c3cccs3)CC2)c(F)c1` the MIC [1] was > 8 µg/mL, the MIC [2] was 0.5 µg/mL (≈ 1.02 µM) and the MIC [3] was 0.5 µg/mL (≈ 1.02 µM). It also gave an MIC [4] of 0.5 µg/mL (≈ 1.02 µM), an MIC [5] of 1 µg/mL (≈ 2.03 µM) and an MIC [6] of 0.5 µg/mL (≈ 1.02 µM). The MIC [7] was 0.5 µg/mL (≈ 1.02 µM), the MIC [8] was ≥ 8 µg/mL and the MIC [9] was ≥ 8 µg/mL. For the same compound, the MIC [10] was ≥ 8 µg/mL, the MIC [11] was 0.5 µg/mL (≈ 1.02 µM) and the MIC [12] was 1 µg/mL (≈ 2.03 µM).
For `O=C(c1cccc(F)c1)N1CCN(c2ccc(N3C[C@H](Cn4ccnn4)OC3=O)cc2F)CC1`, the MIC [1] was 4 µg/mL, the MIC [2] was 0.25 µg/mL (≈ 0.534 µM) and the MIC [3] was 0.25 µg/mL (≈ 0.534 µM). It also gave an MIC [4] of 0.5 µg/mL (≈ 1.07 µM), an MIC [5] of 0.5 µg/mL (≈ 1.07 µM) and an MIC [6] of 0.5 µg/mL (≈ 1.07 µM). For the same compound, the MIC [7] was 0.5 µg/mL (≈ 1.07 µM), the MIC [8] was ≥ 8 µg/mL and the MIC [9] was ≥ 8 µg/mL. The MIC [10] was ≥ 8 µg/mL, the MIC [11] was 0.5 µg/mL (≈ 1.07 µM) and the MIC [12] was 1 µg/mL (≈ 2.13 µM).
In the case of `COc1ccc(C(=O)N2CCN(c3ccc(N4C[C@H](Cn5ccnn5)OC4=O)cc3F)CC2)cc1`, the MIC [1] is reported as 8 µg/mL, the MIC [2] is reported as 1 µg/mL (≈ 2.08 µM) and the MIC [3] is reported as 0.5 µg/mL (≈ 1.04 µM). The MIC [4] was 0.5 µg/mL (≈ 1.04 µM), the MIC [5] was 0.5 µg/mL (≈ 1.04 µM) and the MIC [6] was 1 µg/mL (≈ 2.08 µM). For the same compound, the MIC [7] was 1 µg/mL (≈ 2.08 µM), the MIC [8] was ≥ 8 µg/mL and the MIC [9] was ≥ 8 µg/mL. The MIC [10] was ≥ 8 µg/mL, the MIC [11] was 1 µg/mL (≈ 2.08 µM) and the MIC [12] was 2 µg/mL (≈ 4.16 µM).

Reference: ChEMBL document CHEMBL1142890, “Structure-antibacterial activity of arylcarbonyl- and arylsulfonyl-piperazine 5-triazolylmethyl oxazolidinones” (2007)
